In test [1] the test system is Rattus norvegicus. The experiment in a line: Inhibition of ACTH response to MK-212 by the compound (1 mg/Kg) in rats. It counts as functional. Summed up:
(§1)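 Male Sprague-Dawley rats (200–250 g) received compound (0, 0.1 or 1 mg/kg sc) 20 min before MK-212 sc or solvent. Rats were decapitated 30 min after MK-212, and trunk blood plasma was taken. Rat ACTH was measured by radioimmunoassay (ng/mL), as means ± SEM of eight experiments.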

Test [2] concerns Rattus norvegicus. The experiment in a line: Inhibition of ACTH response to MK-212 by the compound (0.1 mg/Kg) in rats. It counts as functional. In short, it runs like this: as §1
Test [3] concerns Rattus norvegicus. The experiment in a line: Inhibition of ACTH response to MK-212 by the compound (1 mg/Kg) in rats with solvent. It is filed as functional. In short, it runs like this: as §1
Test [4] deals with T1, Alpha-1A adrenergic receptor (Bos taurus) (UniProt P18130).
T1 sequence (whole entry): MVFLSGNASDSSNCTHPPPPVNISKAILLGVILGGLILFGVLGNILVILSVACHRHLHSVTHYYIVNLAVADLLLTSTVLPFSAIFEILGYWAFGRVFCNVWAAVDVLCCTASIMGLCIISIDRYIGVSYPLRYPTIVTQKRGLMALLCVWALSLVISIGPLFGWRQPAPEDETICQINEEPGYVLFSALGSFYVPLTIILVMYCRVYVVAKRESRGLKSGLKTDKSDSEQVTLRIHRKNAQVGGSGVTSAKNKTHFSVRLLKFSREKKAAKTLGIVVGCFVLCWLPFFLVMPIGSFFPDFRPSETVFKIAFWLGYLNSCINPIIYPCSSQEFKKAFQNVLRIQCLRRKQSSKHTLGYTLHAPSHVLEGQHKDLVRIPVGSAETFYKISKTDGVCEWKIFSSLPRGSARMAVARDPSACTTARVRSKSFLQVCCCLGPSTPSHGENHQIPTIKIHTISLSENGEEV

In test [5] the target is T2, 5-hydroxytryptamine receptor 2C (Homo sapiens) (UniProt P28335).
T2 sequence (whole entry): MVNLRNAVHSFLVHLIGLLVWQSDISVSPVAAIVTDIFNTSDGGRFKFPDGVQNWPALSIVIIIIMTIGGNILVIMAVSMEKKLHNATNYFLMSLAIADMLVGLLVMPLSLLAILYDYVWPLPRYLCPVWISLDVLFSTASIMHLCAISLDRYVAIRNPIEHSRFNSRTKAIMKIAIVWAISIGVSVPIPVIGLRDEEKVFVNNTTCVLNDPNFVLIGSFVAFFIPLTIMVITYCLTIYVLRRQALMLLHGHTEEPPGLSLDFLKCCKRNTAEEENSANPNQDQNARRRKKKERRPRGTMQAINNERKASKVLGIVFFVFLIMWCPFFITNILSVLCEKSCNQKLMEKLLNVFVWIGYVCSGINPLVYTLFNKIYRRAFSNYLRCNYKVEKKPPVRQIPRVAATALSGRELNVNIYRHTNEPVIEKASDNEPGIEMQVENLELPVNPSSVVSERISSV

The target in test [6] is T3, 5-hydroxytryptamine receptor 1A (Homo sapiens) (UniProt P08908).
T3 sequence (whole entry): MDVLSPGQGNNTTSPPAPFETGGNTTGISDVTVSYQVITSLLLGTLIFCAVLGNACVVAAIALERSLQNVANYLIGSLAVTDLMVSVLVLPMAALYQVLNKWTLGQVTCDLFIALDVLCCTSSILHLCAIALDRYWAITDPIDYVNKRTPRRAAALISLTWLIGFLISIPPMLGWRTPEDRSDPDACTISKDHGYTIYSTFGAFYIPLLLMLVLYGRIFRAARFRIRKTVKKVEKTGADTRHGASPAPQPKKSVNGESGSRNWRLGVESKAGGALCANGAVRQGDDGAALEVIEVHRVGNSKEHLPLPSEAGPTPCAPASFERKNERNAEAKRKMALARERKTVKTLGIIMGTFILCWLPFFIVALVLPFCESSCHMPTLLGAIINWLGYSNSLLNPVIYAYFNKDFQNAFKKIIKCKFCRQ
The settings on record: Sus scrofa; Frontal cortex; Membrane.

Test [7] deals with Serotonin 3 receptor (5HT3) (Mus musculus) (UniProt Q9JHJ5+P23979). The settings on record: Cortex.
Chain of Serotonin 3 receptor (5HT3) (Mus musculus) (P23979 whole entry, looked up): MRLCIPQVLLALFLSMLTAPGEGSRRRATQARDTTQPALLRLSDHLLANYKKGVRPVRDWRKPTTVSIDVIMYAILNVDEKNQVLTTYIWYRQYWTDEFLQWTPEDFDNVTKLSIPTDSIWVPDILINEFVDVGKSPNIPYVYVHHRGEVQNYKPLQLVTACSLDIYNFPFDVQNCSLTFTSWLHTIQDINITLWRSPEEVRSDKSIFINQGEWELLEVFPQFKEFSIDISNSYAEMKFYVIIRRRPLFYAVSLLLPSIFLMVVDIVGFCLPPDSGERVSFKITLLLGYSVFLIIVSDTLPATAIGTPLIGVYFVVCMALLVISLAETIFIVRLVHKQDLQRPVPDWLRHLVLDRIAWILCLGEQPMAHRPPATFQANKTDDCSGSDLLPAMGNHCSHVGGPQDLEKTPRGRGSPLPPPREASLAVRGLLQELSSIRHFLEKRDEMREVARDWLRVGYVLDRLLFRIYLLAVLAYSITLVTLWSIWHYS
Chain of Serotonin 3 receptor (5HT3) (Mus musculus) (Q9JHJ5 whole entry, looked up): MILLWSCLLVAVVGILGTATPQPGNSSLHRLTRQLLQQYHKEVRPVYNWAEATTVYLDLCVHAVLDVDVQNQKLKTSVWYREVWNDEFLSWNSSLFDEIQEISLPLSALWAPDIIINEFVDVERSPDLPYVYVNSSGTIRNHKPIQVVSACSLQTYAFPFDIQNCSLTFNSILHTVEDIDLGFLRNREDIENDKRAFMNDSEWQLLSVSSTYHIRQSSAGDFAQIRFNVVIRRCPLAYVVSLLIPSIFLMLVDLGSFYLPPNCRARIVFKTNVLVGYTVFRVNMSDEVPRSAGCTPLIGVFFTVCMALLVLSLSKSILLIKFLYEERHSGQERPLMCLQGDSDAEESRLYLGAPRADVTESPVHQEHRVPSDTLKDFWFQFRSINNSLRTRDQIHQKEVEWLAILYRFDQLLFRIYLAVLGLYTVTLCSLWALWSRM
Test [8] concerns the target T4, Alpha-2A adrenergic receptor (Bos taurus) (UniProt Q28838).
T4 sequence (whole entry): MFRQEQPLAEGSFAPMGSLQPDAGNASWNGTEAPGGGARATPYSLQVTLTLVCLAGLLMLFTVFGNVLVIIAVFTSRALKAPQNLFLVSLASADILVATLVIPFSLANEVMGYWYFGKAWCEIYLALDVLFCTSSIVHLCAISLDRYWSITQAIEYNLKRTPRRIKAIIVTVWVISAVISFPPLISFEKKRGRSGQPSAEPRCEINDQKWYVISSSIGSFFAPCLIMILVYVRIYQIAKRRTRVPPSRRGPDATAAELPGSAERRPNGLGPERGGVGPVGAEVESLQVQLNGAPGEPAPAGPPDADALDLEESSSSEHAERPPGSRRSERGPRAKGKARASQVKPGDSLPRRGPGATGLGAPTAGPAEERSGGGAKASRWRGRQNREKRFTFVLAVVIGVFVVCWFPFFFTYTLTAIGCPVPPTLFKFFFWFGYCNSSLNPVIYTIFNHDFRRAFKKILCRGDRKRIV

The target in test [9] is D(1A) dopamine receptor (Bos taurus) (UniProt Q95136). The settings on record: Striatum.
Chain of D(1A) dopamine receptor (Bos taurus) (Q95136 whole entry): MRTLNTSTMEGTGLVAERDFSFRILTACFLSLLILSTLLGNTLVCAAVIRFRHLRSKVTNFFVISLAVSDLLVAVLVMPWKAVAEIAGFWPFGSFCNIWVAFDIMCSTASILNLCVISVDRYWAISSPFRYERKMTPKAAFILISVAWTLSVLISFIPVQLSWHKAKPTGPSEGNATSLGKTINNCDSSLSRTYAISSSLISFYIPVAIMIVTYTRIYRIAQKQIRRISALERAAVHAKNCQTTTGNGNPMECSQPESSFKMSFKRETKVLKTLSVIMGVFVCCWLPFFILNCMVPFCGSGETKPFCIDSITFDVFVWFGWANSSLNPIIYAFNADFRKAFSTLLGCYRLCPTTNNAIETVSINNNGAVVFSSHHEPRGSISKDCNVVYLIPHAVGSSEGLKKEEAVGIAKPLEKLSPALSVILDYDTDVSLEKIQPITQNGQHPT
For test [10], the target named is D(2) dopamine receptor (Bos taurus) (UniProt P20288). Particulars: Striatum.
Chain of D(2) dopamine receptor (Bos taurus) (P20288 whole entry): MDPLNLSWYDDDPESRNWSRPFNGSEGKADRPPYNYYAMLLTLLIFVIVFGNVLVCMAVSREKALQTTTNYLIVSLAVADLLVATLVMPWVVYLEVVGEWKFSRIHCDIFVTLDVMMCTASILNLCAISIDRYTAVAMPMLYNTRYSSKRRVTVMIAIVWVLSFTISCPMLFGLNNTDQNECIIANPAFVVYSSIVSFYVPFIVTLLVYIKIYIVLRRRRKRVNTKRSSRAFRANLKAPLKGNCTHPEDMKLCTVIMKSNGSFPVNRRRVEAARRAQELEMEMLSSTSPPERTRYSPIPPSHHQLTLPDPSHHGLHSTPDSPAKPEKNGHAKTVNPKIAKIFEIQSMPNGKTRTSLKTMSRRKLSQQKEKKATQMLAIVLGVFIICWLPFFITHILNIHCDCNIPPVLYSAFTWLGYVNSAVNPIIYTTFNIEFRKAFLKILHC
The target of test [11] is 5-hydroxytryptamine receptor 2A (Rattus norvegicus) (UniProt P14842). Particulars: N1E-115.
Chain of 5-hydroxytryptamine receptor 2A (Rattus norvegicus) (P14842 whole entry): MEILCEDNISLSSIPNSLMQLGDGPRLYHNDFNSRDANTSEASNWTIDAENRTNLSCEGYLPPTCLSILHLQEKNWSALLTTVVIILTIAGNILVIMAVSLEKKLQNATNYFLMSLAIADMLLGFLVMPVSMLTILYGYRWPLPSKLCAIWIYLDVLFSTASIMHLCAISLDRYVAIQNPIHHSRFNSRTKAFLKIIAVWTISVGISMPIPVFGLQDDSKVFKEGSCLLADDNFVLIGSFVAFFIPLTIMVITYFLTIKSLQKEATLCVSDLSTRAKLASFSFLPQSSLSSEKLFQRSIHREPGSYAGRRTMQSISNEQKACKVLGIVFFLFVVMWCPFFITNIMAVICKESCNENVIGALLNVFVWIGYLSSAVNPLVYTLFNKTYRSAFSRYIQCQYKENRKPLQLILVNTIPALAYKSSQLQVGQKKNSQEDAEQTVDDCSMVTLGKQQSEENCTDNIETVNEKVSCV
The target of test [12] is 5-hydroxytryptamine receptor 1B (Rattus norvegicus) (UniProt P28564).
Chain of 5-hydroxytryptamine receptor 1B (Rattus norvegicus) (P28564 whole entry): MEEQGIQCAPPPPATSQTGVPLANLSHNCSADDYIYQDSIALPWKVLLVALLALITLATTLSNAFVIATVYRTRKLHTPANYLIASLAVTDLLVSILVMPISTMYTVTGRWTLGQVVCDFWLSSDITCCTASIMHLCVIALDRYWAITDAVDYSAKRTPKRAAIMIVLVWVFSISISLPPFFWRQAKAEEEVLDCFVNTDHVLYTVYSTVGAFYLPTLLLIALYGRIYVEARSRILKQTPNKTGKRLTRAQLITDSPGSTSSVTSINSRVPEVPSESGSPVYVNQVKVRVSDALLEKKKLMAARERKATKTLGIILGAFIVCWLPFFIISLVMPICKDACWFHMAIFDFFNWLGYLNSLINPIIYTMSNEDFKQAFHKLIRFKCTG

This note sets out measurements from ChEMBL document CHEMBL1128341, “(+)-cis-4,5,7a,8,9,10,11,11a-octahydro-7H-10-methylindolo[1,7- bc][2,6]-naphthyridine: a 5-HT2C/2B receptor antagonist with low 5-HT2A receptor affinity” (1995).

The term pKD denotes −log10 of the KD, conventionally taken in molar units. Read a low pKD as a high KD.

`CN1CC[C@@H]2CN3CCc4cccc(c43)[C@@H]2C1` (stereo in doubt; 8) [listing 1 of 2 here]: the figures for the Inhibition in [1], in test [2] and in [3] were 95.1 ng/mL, 165.8 ng/mL and 38.5 ng/mL, respectively.
`CN1CC[C@@H]2CN3CCc4cccc(c43)[C@@H]2C1` (stereo in doubt; 8) [listing 2 of 2 here]: the pKD in [4] was 5.6; in [5] it was 7.8; in [6] it was 6.1; in [7] it was 4.7; in test [8], 6.5; in test [9], under 5. The pKD in test [10] was under 5; in [11], 6.2; in test [12], 4.6.
As for `CN1CC[C@@H]2CN3CCc4cccc(c43)[C@@H]2C1` (stereo in doubt; 9), the pKD in test [4] is 6; in [6], under 5; in test [8], 6; in test [9], under 5; in test [10], under 5.
On to `Cc1nc2sccn2c(=O)c1CCN1CCC(=C(c2ccc(F)cc2)c2ccc(F)cc2)CC1` [RITANSERIN], for which the Inhibition turned out to be 95.4 ng/mL in test [1], 204.3 ng/mL in test [2] and 37.2 ng/mL in [3].
